{
  "source": "ChEMBL document CHEMBL1821590",
  "about": "“Novel dihydropyrimidines and its pyrazole derivatives: synthesis and pharmacological screening” (Eur J Med Chem, 2011)",
  "format_in_all_cases": "functional",
  "key": {"[1]": {"test_system": "Bacillus subtilis", "test": "Antimicrobial activity against Bacillus subtilis at 50 ug/ml by agar plate diffusion technique", "settings": "read-out: IZ", "outline": "(§1)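 Agar plate diffusion against E. coli, P. aeruginosa, S. aureus and B. subtilis, with compounds at 25, 50 and 100 µg/mL. Streptomycin as standard.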"}, "[2]": {"test_system": "Bacillus subtilis", "test": "Antimicrobial activity against Bacillus subtilis at 25 ug/ml by agar plate diffusion technique", "settings": "read-out: IZ", "outline": "as §1"}, "[3]": {"test_system": "Aspergillus niger", "test": "Antimicrobial activity against Aspergillus niger at 100 ug/ml by paper disc method", "settings": "read-out: IZ", "outline": "(§2)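 Paper disc method against A. niger and C. albicans, with compounds at 25, 50 and 100 µg/mL. Amphotericin-B as standard.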"}, "[4]": {"test_system": "Metaphire posthuma", "test": "Anthelmintic activity against Pheretima posthuma assessed as time taken for complete parasite paralysis at 0.2% w/v", "outline": "(§3)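 Earthworms (Pheretima posthuma) exposed to test solutions at 0.1, 0.2 and 0.5% w/v; time in minutes to complete paralysis (worms motionless) recorded. Albendazole as standard. Mean of three determinations ± S.D.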"}, "[5]": {"test": "Antioxidant activity assessed as potassium ferricyanide ion reducing power after 20 mins", "outline": "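Oyaizu method. Samples or ascorbic acid in DMF (12.5–100 µg/mL) mixed with 0.2 M phosphate buffer pH 6.6 and 1% potassium ferricyanide, 20 min at 50 °C. 10% TCA added, centrifuged. Supernatant mixed with water and 0.1% FeCl3, read at 700 nm. % = [(Vt/Vc) − 1] × 100. IC50 derived.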"}, "[6]": {"test": "Antioxidant activity assessed as hydrogen peroxide scavenging activity after 10 mins", "outline": "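H2O2 (20 mM) in PBS pH 7.4. 1 mL of sample or ascorbic acid in methanol (12.5–100 µg/mL) added to 2 mL H2O2 solution. A230 read after 10 min. % inhibition = [1 − (Vt/Vc)] × 100. Triplicate, averaged. IC50 derived from % inhibition across concentrations.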"}, "[7]": {"test_system": "Staphylococcus aureus", "test": "Antimicrobial activity against Staphylococcus aureus at 50 ug/ml by agar plate diffusion technique", "settings": "read-out: IZ", "outline": "as §1"}, "[8]": {"test": "Antiinflammatory activity assessed as inhibition of albumin denaturation at 100 ug/ml by UV-visible spectrophotometry", "outline": "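Compounds dissolved in minimal DMF, diluted in PBS pH 7.4 (final DMF <2.5%). 1 mL test solution (100 µg/mL) plus 1 mL 1% albumin in PBS, 15 min at 27 ± 1 °C, then heated 10 min at 60 ± 1 °C. After cooling, turbidity read at 660 nm. % inhibition = [(Vt/Vc) − 1] × 100 against a no-drug control. Triplicate, averaged. Diclofenac standard.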"}, "[9]": {"test_system": "Metaphire posthuma", "test": "Anthelmintic activity against Pheretima posthuma assessed as time taken for parasite death at 0.2% w/v", "outline": "(§4)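 Earthworms (Pheretima posthuma, spelled Perituma posthuma in text) exposed to test compounds at 0.1, 0.2 and 0.5% w/v. Albendazole served as standard, with an untreated control. Paralysis was recorded as the time until worms became motionless, then time to death was recorded, in minutes. Each value is the mean of three determinations with S.D.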"}, "[10]": {"test_system": "Escherichia coli", "test": "Antimicrobial activity against Escherichia coli at 50 ug/ml by agar plate diffusion technique", "settings": "read-out: IZ", "outline": "as §1"}, "[11]": {"test_system": "Staphylococcus aureus", "test": "Antimicrobial activity against Staphylococcus aureus at 25 ug/ml by agar plate diffusion technique", "settings": "read-out: IZ", "outline": "as §1"}, "[12]": {"test_system": "Metaphire posthuma", "test": "Anthelmintic activity against Pheretima posthuma assessed as time taken for complete parasite paralysis at 0.5% w/v", "outline": "as §3"}, "[13]": {"test_system": "Bacillus subtilis", "test": "Antimicrobial activity against Bacillus subtilis at 100 ug/ml by agar plate diffusion technique", "settings": "read-out: IZ", "outline": "as §1"}, "[14]": {"test_system": "Candida albicans", "test": "Antimicrobial activity against Candida albicans at 100 ug/ml by paper disc method", "settings": "read-out: IZ", "outline": "as §2"}, "[15]": {"test": "Antioxidant activity assessed as nitric oxide radical scavenging activity after 150 mins", "outline": "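10 mM sodium nitroprusside (4 mL), PBS pH 7.4 (1 mL) and sample or ascorbic acid in DMSO (1 mL, 12.5–100 µg/mL), incubated 150 min at 25 °C. Nitrite detected with sulphanilic acid (5 min) then naphthylethylenediamine (30 min, diffused light). Read at […]. Triplicate. % inhibition = [1 − (Vt/Vc)] × 100. IC50 derived from it.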"}, "[16]": {"test_system": "Candida albicans", "test": "Antimicrobial activity against Candida albicans at 50 ug/ml by paper disc method", "settings": "read-out: IZ", "outline": "as §2"}, "[17]": {"test_system": "Aspergillus niger", "test": "Antimicrobial activity against Aspergillus niger at 25 ug/ml by paper disc method", "settings": "read-out: IZ", "outline": "as §2"}, "[18]": {"test_system": "Escherichia coli", "test": "Antimicrobial activity against Escherichia coli at 25 ug/ml by agar plate diffusion technique", "settings": "read-out: IZ", "outline": "as §1"}, "[19]": {"test_system": "Metaphire posthuma", "test": "Anthelmintic activity against Pheretima posthuma assessed as time taken for complete parasite paralysis at 0.1% w/v", "outline": "as §3"}, "[20]": {"test_system": "Pseudomonas aeruginosa", "test": "Antimicrobial activity against Pseudomonas aeruginosa at 100 ug/ml by agar plate diffusion technique", "settings": "read-out: IZ", "outline": "as §1"}, "[21]": {"test_system": "Escherichia coli", "test": "Antimicrobial activity against Escherichia coli at 100 ug/ml by agar plate diffusion technique", "settings": "read-out: IZ", "outline": "as §1"}, "[22]": {"test_system": "Aspergillus niger", "test": "Antimicrobial activity against Aspergillus niger at 50 ug/ml by paper disc method", "settings": "read-out: IZ", "outline": "as §2"}, "[23]": {"test_system": "Metaphire posthuma", "test": "Anthelmintic activity against Pheretima posthuma assessed as time taken for parasite death at 0.1% w/v", "outline": "as §4"}, "[24]": {"test": "Antioxidant activity assessed as inhibition of lipid peroxidation using egg lecithin liposomes incubated for 1 hr", "outline": "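Egg lecithin (3 mg/mL, phosphate buffer pH 7.4) sonicated 10 min to form liposomes. Sample or ascorbic acid (12.5–100 µg/mL) added. Peroxidation induced with FeCl3 and L-ascorbic acid, 1 h at 37 °C. Stopped with HCl/TCA/TBA/BHA, boiled 15 min, centrifuged, supernatant read at 532 nm. Triplicate. % inhibition vs control. IC50 derived.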"}, "[25]": {"test_system": "Metaphire posthuma", "test": "Anthelmintic activity against Pheretima posthuma assessed as time taken for parasite death at 0.5% w/v", "outline": "as §4"}, "[26]": {"test_system": "Staphylococcus aureus", "test": "Antimicrobial activity against Staphylococcus aureus at 100 ug/ml by agar plate diffusion technique", "settings": "read-out: IZ", "outline": "as §1"}, "[27]": {"test_system": "Pseudomonas aeruginosa", "test": "Antimicrobial activity against Pseudomonas aeruginosa at 50 ug/ml by agar plate diffusion technique", "settings": "read-out: IZ", "outline": "as §1"}, "[28]": {"test_system": "Pseudomonas aeruginosa", "test": "Antimicrobial activity against Pseudomonas aeruginosa at 25 ug/ml by agar plate diffusion technique", "settings": "read-out: IZ", "outline": "as §1"}, "[29]": {"test_system": "Candida albicans", "test": "Antimicrobial activity against Candida albicans at 25 ug/ml by paper disc method", "settings": "read-out: IZ", "outline": "as §2"}},
  "data": [
    {"smiles": "Cn1c(NN)nc(-c2ccccc2Cl)c(C#N)c1=O", "values": [
      {"measurement": "zone of inhibition at 50 µg/mL", "setting": "[1]", "result": 15.1, "unit": "mm"},
      {"measurement": "zone of inhibition at 25 µg/mL", "setting": "[2]", "result": 11.1, "unit": "mm"},
      {"measurement": "zone of inhibition at 100 µg/mL", "setting": "[3]", "result": 19.4, "unit": "mm"},
      {"measurement": "Time", "setting": "[4]", "result": 52.38, "unit": "min"},
      {"measurement": "IC50", "setting": "[5]", "result": 58, "unit": "µg/mL"},
      {"measurement": "IC50", "setting": "[6]", "result": 46, "unit": "µg/mL"},
      {"measurement": "zone of inhibition at 50 µg/mL", "setting": "[7]", "result": 15.9, "unit": "mm"},
      {"measurement": "inhibition", "setting": "[8]", "result": 53.5, "unit": "%"},
      {"measurement": "Time", "setting": "[9]", "result": 66.37, "unit": "min"},
      {"measurement": "zone of inhibition at 50 µg/mL", "setting": "[10]", "result": 10.1, "unit": "mm"},
      {"measurement": "zone of inhibition at 25 µg/mL", "setting": "[11]", "result": 12.8, "unit": "mm"},
      {"measurement": "Time", "setting": "[12]", "result": 45.38, "unit": "min"},
      {"measurement": "zone of inhibition at 100 µg/mL", "setting": "[13]", "result": 22.7, "unit": "mm"},
      {"measurement": "zone of inhibition at 100 µg/mL", "setting": "[14]", "result": 21.4, "unit": "mm"},
      {"measurement": "IC50", "setting": "[15]", "result": 62, "unit": "µg/mL"},
      {"measurement": "zone of inhibition at 50 µg/mL", "setting": "[16]", "result": 17.9, "unit": "mm"},
      {"measurement": "zone of inhibition at 25 µg/mL", "setting": "[17]", "result": 11.2, "unit": "mm"},
      {"measurement": "zone of inhibition at 25 µg/mL", "setting": "[18]", "result": 9.26, "unit": "mm"},
      {"measurement": "Time", "setting": "[19]", "result": 50.65, "unit": "min"},
      {"measurement": "zone of inhibition at 100 µg/mL", "setting": "[20]", "result": 15.4, "unit": "mm"},
      {"measurement": "zone of inhibition at 100 µg/mL", "setting": "[21]", "result": 13.1, "unit": "mm"},
      {"measurement": "zone of inhibition at 50 µg/mL", "setting": "[22]", "result": 14, "unit": "mm"},
      {"measurement": "Time", "setting": "[23]", "result": 67.33, "unit": "min"},
      {"measurement": "IC50", "setting": "[24]", "result": 57, "unit": "µg/mL"},
      {"measurement": "Time", "setting": "[25]", "result": 60.86, "unit": "min"},
      {"measurement": "zone of inhibition at 100 µg/mL", "setting": "[26]", "result": 19.3, "unit": "mm"},
      {"measurement": "zone of inhibition at 50 µg/mL", "setting": "[27]", "result": 12.7, "unit": "mm"},
      {"measurement": "zone of inhibition at 25 µg/mL", "setting": "[28]", "result": 8.41, "unit": "mm"},
      {"measurement": "zone of inhibition at 25 µg/mL", "setting": "[29]", "result": 13.4, "unit": "mm"}
    ]}
  ]
}
